Laboratory results from ChEMBL document CHEMBL3763095, “Naphtho[1',2':4,5]imidazo[1,2-a]pyridine-5,6-diones: Synthesis, enzymatic reduction and cytotoxic activity” (Bioorg Med Chem Lett, 2016).
In brackets after ≈: the same amount, converted by molar mass.

Tests used:
A549 [1] = assay: Cytotoxicity against human A549 cells expressing NQO1 assessed as cell viability after 24 hrs by MTT assay; type: functional; settings: A549, 24 h, read-out: LC50 (the source's name)
Outline: (§1)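 Cells exposed to the quinones for 24 h, then survival read by MTT assay. Viability expressed as percent of solvent-treated control cells. LC50 (concentration causing 50% lethal effect) obtained from logistic dose-response curves.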

MCF7 [2] = assay: Cytotoxicity against human MCF7 cells expressing NQO1 assessed as cell viability after 24 hrs by MTT assay; type: functional; settings: MCF7, 24 h, read-out: LC50 (the source's name); outline: as §1
[3] = Cytotoxicity against NQO1-deficient human HL60 cells assessed as cell viability after 24 hrs by MTT assay; type: cell-based, HL-60; settings: read-out: LC50; outline: as §1
A549 [4] = assay: Ratio of LC50 for human A549 cells expressing NQO1 in presence of NQO1 inhibitor dicoumarol to LC50 for human A549 cells expressing NQO1 in absence of NQO1 inhibitor dicoumarol; type: functional
MCF7 [5] = assay: Ratio of LC50 for human MCF7 cells expressing NQO1 in presence of NQO1 inhibitor dicoumarol to LC50 for human A549 cells expressing NQO1 in absence of NQO1 inhibitor dicoumarol; type: functional
Staphylococcus aureus = assay: Antibacterial activity against Staphylococcus aureus ATCC 25923 after 16 hrs by two-fold microdillution method; type: functional; settings: ATCC 25923, 16 h

Row | Compound | CC50 (A549 [1]) | CC50 (MCF7 [2]) | CC50 at 24 h [3] | RatioLC50 (A549 [4]) | RatioLC50 (MCF7 [5]) | MIC (Staphylococcus aureus)
1 | O=C1C(=O)c2c(nc3ccccn23)-c2ccc([N+](=O)[O-])cc21 | 0.12 µM | 0.28 µM | > 15 µM | 3.3 | 3.6 | –
2 | O=C1C(=O)c2c(nc3ccc(Br)cn23)-c2ccccc21 | 3.93 µM | 1.39 µM | > 15 µM | – | – | 6.1 µM (≈ 2 µg/mL)
3 | O=C1C(=O)c2c(nc3ccc(C(F)(F)F)cn23)-c2ccccc21 | 0.9 µM | 3.78 µM | > 15 µM | – | – | 6.3 µM (≈ 1.99 µg/mL)
4 | O=C1C(=O)c2c(nc3ccc(F)cn23)-c2ccccc21 | 2.03 µM | 1.32 µM | 13 µM | – | – | 15 µM (≈ 3.99 µg/mL)
5 | O=C1C(=O)c2c(nc3ncccn23)-c2ccccc21 | 1.6 µM | 0.8 µM | > 15 µM | – | – | 8 µM (≈ 1.99 µg/mL)
6 | O=C1C(=O)c2c(nc3ccc([N+](=O)[O-])cn23)-c2ccccc21 | 2.3 µM | 1.7 µM | > 15 µM | – | – | –
7 | O=C1C(=O)c2c(nc3ccccn23)-c2ccccc21 | 0.67 µM | 0.51 µM | > 15 µM | 3.1 | 2.3 | 16.1 µM (≈ 4 µg/mL)
8 | Cc1ccn2c3c(nc2c1)-c1ccccc1C(=O)C3=O | 1.5 µM | 1.25 µM | > 15 µM | – | – | 15.2 µM (≈ 3.99 µg/mL)
9 | Cc1cccn2c3c(nc12)-c1ccccc1C(=O)C3=O | 3.4 µM | 1.7 µM | > 15 µM | – | – | 15.2 µM (≈ 3.99 µg/mL)
10 | Cc1ccc2nc3c(n2c1)C(=O)C(=O)c1ccccc1-3 | 8.34 µM | 3.94 µM | > 15 µM | – | – | 15.2 µM (≈ 3.99 µg/mL)
11 | O=C1C(=O)c2c(nc3ccc4ccccc4n23)-c2ccccc21 | > 15 µM | > 15 µM | > 15 µM | – | – | –
12 | O=C1C(=O)c2c(nc3ccc(Cl)cn23)-c2ccccc21 | 2.06 µM | 3.41 µM | 10 µM | – | – | 7 µM (≈ 1.98 µg/mL)
13 | COc1ccc2nc3c(n2c1)C(=O)C(=O)c1ccccc1-3 | 3.35 µM | 2.1 µM | > 15 µM | – | – | 14.3 µM (≈ 3.98 µg/mL)
14 | CC1(C)S[C@@H]2[C@H](NC(=O)[C@H](N)c3ccc(O)cc3)C(=O)N2[C@H]1C(=O)O [AMOXICILLIN] | – | – | – | – | – | 0.3 µM (≈ 0.11 µg/mL)
15 | COc1cccc2c1C(=O)c1c(O)c3c(c(O)c1C2=O)C[C@@](O)(C(=O)CO)C[C@@H]3O[C@H]1C[C@H](N)[C@H](O)[C@H](C)O1 [DOXORUBICIN] | 1.17 µM | 1.56 µM | 0.37 µM | – | – | –
16 | CN[C@@H]1[C@H](O[C@H]2[C@H](O[C@H]3[C@H](O)[C@@H](O)[C@H](N=C(N)N)[C@@H](O)[C@@H]3N=C(N)N)O[C@@H](C)[C@]2(O)C=O)O[C@@H](CO)[C@H](O)[C@H]1O [STREPTOMYCIN] | – | – | – | – | – | 5.4 µM (≈ 3.14 µg/mL)
